Source: ChEMBL document CHEMBL3124839, “Polyamine transport inhibitors: design, synthesis, and combination therapies with difluoromethylornithine” (J Med Chem, 2014)
Calls of active or inactive are those of the source. The calls are words filed in the database; no cut-off is given here.

What was measured:
[1] = Competitive inhibition of polyamine transport system-mediated [3H]-spermidine uptake in DFMO-treated human L3.6PL cells after 15 mins by Lineweaver-Burk plot analysis in presence of aminoguanidine
Procedure, shortened: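 3H-spermidine uptake in L3.6pl cells in HBSS (with Ca2+/Mg2+) at 37 °C for 15 min, with 3H-Spd fixed at 1 μM and PTI at 0–3 μM. Cells were lysed in 0.1% SDS, counted by scintillation and normalized to BCA protein.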

[2] = Inhibition of polyamine transport system-mediated [3H]-spermidine uptake in DFMO-treated CHO cells after 48 hrs in presence of spermidine and aminoguanidine; conditions: Cricetulus griseus
CHO-MG = test: Cytotoxicity against polyamine transport-deficient CHO-MG cells assessed as growth inhibition after 48 hrs by MTS assay in presence of aminoguanidine; type: ADME, cell-based; conditions: Cricetulus griseus
Procedure, shortened: (§1)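 CHO and transport-deficient CHO-MG* cells (CHO-MG* medium with 2 μg/mL L-proline) plated at 10 000 cells/mL and pretreated 24 h with 1 mM aminoguanidine. Compound in PBS added after overnight incubation, then 48 h at 37 °C, 5% CO2. Growth read by MTS formazan absorbance at 490 nm against untreated control.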

CHO = test: Cytotoxicity against CHO cells assessed as growth inhibition after 48 hrs by MTS assay in presence of aminoguanidine; type: cell-based, Cricetulus griseus; conditions: for IC50: Cricetulus griseus, CHO; for IC10: chinese hamster, cho; procedure, shortened: as §1
[3] = Inhibition of polyamine transport system-mediated [3H]-spermidine uptake in DFMO-treated human L3.6PL cells after 48 hrs in presence of spermidine and aminoguanidine
[4] = Cytotoxicity against human L3.6PL cells assessed as growth inhibition after 48 hrs by MTS assay in presence of aminoguanidine; type: cell-based; conditions: for IC50: Homo sapiens, L3.6pl; for IC10: human, l3.6pl
[5] = Selectivity ratio of IC50 for polyamine transport-deficient CHO-MG cells to IC50 for CHO cells; type: ADME, cell-based, Cricetulus griseus; conditions: chinese hamster, polyamine transport-deficient CHO-MG cells and CHO cells; read-out: Ratio IC50
Homo sapiens [6] = species: Homo sapiens; test: Inhibition of polyamine transport system-mediated [3H]-spermidine uptake in DFMO-treated human L3.6PL cells at IC10 after 48 hrs in presence of aminoguanidine
Homo sapiens [7] = species: Homo sapiens; test: Inhibition of polyamine transport system-mediated [3H]-spermidine uptake in DFMO-treated human L3.6PL cells after 48 hrs in presence of spermine and aminoguanidine
Homo sapiens [8] = species: Homo sapiens; test: Inhibition of polyamine transport system-mediated [3H]-spermidine uptake in DFMO-treated human L3.6PL cells after 48 hrs in presence of putrescine and aminoguanidine
[9] = Cytotoxicity against human L3.6PL cells assessed as growth inhibition after 48 hrs by MTS assay; type: cell-based
[10] = Cytotoxicity against human L3.6PL cells assessed as cell viability at 0.01 uM after 48 hrs by MTS assay in presence of aminoguanidine relative to control; type: cell-based; conditions: read-out: Activity
Procedure, shortened: (§2)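 L3.6pl cells plated at 5000 cells/mL and pretreated 24 h with 250 μM aminoguanidine. Exposed to compound for 48 h at 37 °C. Growth read by MTS absorbance at 490 nm relative to untreated control.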

Homo sapiens [11] = species: Homo sapiens; test: Inhibition of polyamine transport system in DFMO-treated human L3.6PL cells assessed as increase in spermine level at 7 uM after 48 hrs by HPLC analysis in presence of spermidine and aminoguanidine relative to control; parameters: scale not given: the % may be the effect or the level left
Procedure, shortened: (§3)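 L3.6pl cells (450 000 per 6 mL medium with 10% FBS) pretreated 24 h with 250 μM aminoguanidine, then 48 h at 37 °C with DFMO 8 mM, Spd 1 μM, PTI 7 μM, alone or combined. Acid lysates dansylated with 1,7-diaminoheptane as internal standard and polyamines quantified by HPLC as nmol/mg BCA protein. Growth given relative to untreated control.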

Homo sapiens [12] = species: Homo sapiens; test: Inhibition of polyamine transport system in DFMO-treated human L3.6PL cells assessed as reduction in intracellular spermidine level at 7 uM after 48 hrs by HPLC analysis in presence of spermidine and aminoguanidine relative to control; type: cell-based; procedure, shortened: as §3
Homo sapiens [13] = species: Homo sapiens; test: Inhibition of polyamine transport system in DFMO-treated human L3.6PL cells assessed as reduction in intracellular putrescine level at 7 uM after 48 hrs by HPLC analysis in presence of spermidine and aminoguanidine; type: cell-based; procedure, shortened: as §3
Homo sapiens [14] = species: Homo sapiens; test: Inhibition of polyamine transport system in human L3.6PL cells assessed as reduction in intracellular spermidine level at 7 uM after 48 hrs by HPLC analysis in presence of spermidine and aminoguanidine relative to control; type: cell-based; procedure, shortened: as §3
Homo sapiens [15] = species: Homo sapiens; test: Inhibition of polyamine transport system in human L3.6PL cells assessed as reduction in intracellular spermidine level at 7 uM after 48 hrs by HPLC analysis in presence of aminoguanidine relative to control; type: cell-based; procedure, shortened: as §3
[16] = Cytotoxicity against DFMO-treated human L3.6PL cells assessed as growth at 7 uM after 48 hrs in presence of spermidine and aminoguanidine relative to control; type: functional; conditions: read-out: Activity; procedure, shortened: as §3
Homo sapiens [17] = species: Homo sapiens; test: Inhibition of polyamine transport system in DFMO-treated human L3.6PL cells assessed as total polyamine level at 7 uM after 48 hrs by HPLC analysis in presence of spermidine and aminoguanidine relative to control; procedure, shortened: as §3
[18] = Cytotoxicity against human L3.6PL cells assessed as growth at 7 uM after 48 hrs in presence of spermidine and aminoguanidine relative to control; type: functional; conditions: read-out: Activity; procedure, shortened: as §3
Homo sapiens [19] = species: Homo sapiens; test: Inhibition of polyamine transport system in human L3.6PL cells assessed as total polyamine level at 7 uM after 48 hrs by HPLC analysis in presence of spermidine and aminoguanidine relative to control; type: cell-based; procedure, shortened: as §3
[20] = Cytotoxicity against human L3.6PL cells assessed as growth at 7 uM after 48 hrs in presence of aminoguanidine relative to control; type: functional; conditions: read-out: Activity; procedure, shortened: as §3
Homo sapiens [21] = species: Homo sapiens; test: Inhibition of polyamine transport system in human L3.6PL cells assessed as total polyamine level at 7 uM after 48 hrs by HPLC analysis in presence of aminoguanidine relative to control; type: cell-based; procedure, shortened: as §3
[22] = Cytotoxicity against human L3.6PL cells assessed as cell viability at 0.1 uM after 48 hrs by MTS assay in presence of aminoguanidine relative to control; type: cell-based; conditions: read-out: Activity; procedure, shortened: as §2
[23] = Homo sapiens, L3.6pl, read-out: EC50

| EC50 [2] [µM] | EC50 [3, 23] [µM] | inhibition (Homo sapiens [6]) | EC50 [3] | SMILES | Ki [1] [µM] | IC50 (CHO-MG) [µM] | IC50 (CHO) [µM] | IC10 (CHO) [µM] | IC50 [4] [µM] | IC10 [4] [µM] | selectivity ratio [5] | also measured |
| --- | --- | --- | --- | --- | --- | --- | --- | --- | --- | --- | --- | --- |
| 60 | 89.8 |  |  | Cl.NCCCCNCCCCNC(=O)c1cc(C(=O)NCCCCNCCCCN)cc(C(=O)NCCCCNCCCCN)c1 | 0.398 | > 100 | > 100 | > 100 | > 100 | > 100 |  |  |
|  |  | inactive | Not Active | Cl.NCCCCNCCCCNCCCCNC(=O)c1cc(C(=O)NCCCCNCCCCNCCCCN)cc(C(=O)NCCCCNCCCCNCCCCN)c1 |  | 69.1 | 16 | 1 | 9.7 | 1 | 4.3 |  |
|  |  |  |  | NCCCCNCCCCNCc1c2ccccc2cc2ccccc12 |  |  |  |  |  |  | 148 |  |
| 0.34 | 0.77 |  |  | Cl.NCCCCNCCCCNCc1cc(CNCCCCNCCCCN)cc(CNCCCCNCCCCN)c1 | 0.036 | 66.9 | > 100 | 10 | > 100 | 10 |  | inhibition (Homo sapiens [7]): Active; inhibition (Homo sapiens [8]): Active; IC50 [9]: 188 µM |
|  |  | inactive | Not Active | Cl.NCCCCNCCCCNCCCCNCc1cccc(CNCCCCNCCCCNCCCCN)c1 |  | 13.4 | 0.04 | 0.01 | 7.5 | 0.01 | 335 | viability at 48 h, 0.01 µM [10]: 8% |
| 0.42 | 1.4 |  |  | CNCCCCNCCCCNCc1cc(CNCCCCNCCCCNC)cc(CNCCCCNCCCCNC)c1.Cl | 0.055 | 122 | > 100 | 10 | > 100 | 10 |  | IC50 [9]: 183 µM; Activity (Homo sapiens [11]): 67%; inhibition (Homo sapiens [12]): 87%; inhibition (Homo sapiens [13]): Active; inhibition (Homo sapiens [14]): 33%; inhibition (Homo sapiens [15]): 27%; growth at 7 µM [16]: 70%; Activity (Homo sapiens [17]): 19.9 nmol/mg; growth at 7 µM [18]: 88%; Activity (Homo sapiens [19]): 37.4 nmol/mg; growth at 7 µM [20]: 117%; Activity (Homo sapiens [21]): 40.4 nmol/mg |
|  |  | inactive | Not Active | Cl.NCCCCNCCCCNCc1cccc(CNCCCCNCCCCN)c1 |  | 30 | 0.028 | 0.01 | 52.2 | 0.1 | 1070 | viability at 48 h, 0.1 µM [22]: 8% |
|  |  |  |  | Cl.NCCCCNCCCCNCc1ccc(CNCCCCNCCCCN)cc1 |  |  | 0.027 | 0.001 |  |  | 727 |  |
|  |  |  |  | Cl.NCCCC[C@H](N)C(=O)NCCCNCCCCNCCCN |  |  |  | > 100 |  | > 100 |  |  |
|  |  |  | Not Active | Cl.NCCCNCCCCNCCCNC(=O)c1cc(C(=O)NCCCNCCCCNCCCN)cc(C(=O)NCCCNCCCCNCCCN)c1 |  |  |  |  | 47.5 | 8 |  |  |
